Tests used:
Assay type in all cases: functional
NCI-H322M [1] = test: Growth inhibition of human NCI-H322M cells assessed as cell growth at 10^-4 M after 48 hrs by SRB assay; conditions: read-out: Activity
K562 = test: Growth inhibition of human K562 cells assessed as cell growth at 10^-4 M after 48 hrs by SRB assay; conditions: K562, 48 h, read-out: Activity
SW-620 = test: Growth inhibition of human SW620 cells assessed as cell growth at 10^-8 M after 48 hrs by SRB assay; conditions: SW-620, 48 h, read-out: Activity
COLO 205 = test: Growth inhibition of human COLO205 cells assessed as cell growth at 10^-8 M after 48 hrs by SRB assay; conditions: COLO 205, 48 h, read-out: Activity
Method in brief: (§1)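 Five-dose NCI panel protocol. Each dose (10^-4 to 10^-8 M, 10-fold steps) was given as 48 h continuous exposure, and protein was measured by SRB staining. Percentage growth at each level is [(Ti−Tz)/(C−Tz)]×100, where Tz is time-zero absorbance and C is untreated control.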

[2] = Growth inhibition of human SF295 cells assessed as cell growth at 10^-5 M after 48 hrs by SRB assay; conditions: SF-295, 48 h, read-out: Activity
HCT-116 = test: Growth inhibition of human HCT116 cells assessed as cell growth at 10^-5 M after 48 hrs by SRB assay; conditions: HCT-116, 48 h, read-out: Activity
MDA-MB-468 = test: Growth inhibition of human MDA-MB-468 cells assessed as cell growth at 10^-6 M after 48 hrs by SRB assay; conditions: MDA-MB-468, 48 h, read-out: Activity
PC-3 = test: Growth inhibition of human PC3 cells assessed as cell growth at 10^-6 M after 48 hrs by SRB assay; conditions: PC-3, 48 h, read-out: Activity
[3] = Growth inhibition of human LOXIMVI cells assessed as cell growth at 10^-4 M after 48 hrs by SRB assay; conditions: LOX IMVI, read-out: Activity
[4] = Growth inhibition of human UO31 cells assessed as cell growth at 10^-7 M after 48 hrs by SRB assay; conditions: UO-31, 48 h, read-out: Activity
CAKI-1 = test: Growth inhibition of human CAKI-1 cells assessed as cell growth at 10^-7 M after 48 hrs by SRB assay; conditions: CAKI-1, 48 h, read-out: Activity; method in brief: as §1
MDA-MB-435 = test: Cytotoxicity against human MDA-MB-435 cells after 48 hrs by SRB assay; conditions: MDA-MB-435, 48 h
Method in brief: (§2)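 NCI 60-cell-line panel of human tumour lines from nine cancer types. Continuous 48 h exposure at five 10-fold dilutions from 10^-4 to 10^-8 M, with 5-FU as positive control. SRB protein stain read spectrophotometrically at time zero, untreated control and each concentration. GI50, TGI and LC50 were derived from the [(Ti−Tz)/(C−Tz)]×100 growth relations, and out-of-range values are given as > or < the tested limits.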

SNB-75 = test: Growth inhibition of human SNB75 cells assessed as cell growth at 10^-8 M after 48 hrs by SRB assay; conditions: SNB-75, 48 h, read-out: Activity
SF-268 [5] = test: Growth inhibition of human SF268 cells assessed as cell growth at 10^-8 M after 48 hrs by SRB assay; conditions: SF-268, 48 h, read-out: Activity
[6] = Cytotoxicity against human UO31 cells after 48 hrs by SRB assay; conditions: UO-31, 48 h
Method in brief: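 NCI 60-cell-line panel, 48 h continuous exposure to five 10-fold dilutions from 10^-4 to 10^-8 M. SRB protein staining was read spectrophotometrically, with time-zero, untreated-control and treated absorbances. GI50, TGI and LC50 were derived from the percentage-growth formulas. Values outside the tested range are expressed as more or less than the maximum or minimum concentration.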

SK-OV-3 = test: Growth inhibition of human SKOV3 cells assessed as cell growth at 10^-7 M after 48 hrs by SRB assay; conditions: SK-OV-3, 48 h, read-out: Activity
Malme-3M = test: Growth inhibition of human MALME-3M cells assessed as cell growth at 10^-7 M after 48 hrs by SRB assay; conditions: read-out: Activity
SNB-19 = test: Growth inhibition of human SNB19 cells assessed as cell growth at 10^-7 M after 48 hrs by SRB assay; conditions: SNB-19, 48 h, read-out: Activity
SF-268 [7] = test: Growth inhibition of human SF268 cells assessed as cell growth at 10^-7 M after 48 hrs by SRB assay; conditions: SF-268, 48 h, read-out: Activity
NCI-H322M [8] = test: Growth inhibition of human NCI-H322M cells assessed as cell growth at 10^-7 M after 48 hrs by SRB assay; conditions: read-out: Activity
[9] = Growth inhibition of human HOP92 cells assessed as cell growth at 10^-7 M after 48 hrs by SRB assay; conditions: HOP-92, 48 h, read-out: Activity
MDA-MB-231 [10] = test: Growth inhibition of human MDA-MB-231 cells assessed as cell growth at 10^-8 M after 48 hrs by SRB assay; conditions: MDA-MB-231, 48 h, read-out: Activity
HCC 2998 = test: Cytotoxicity against human HCC2998 cells after 48 hrs by SRB assay; conditions: HCC 2998, 48 h; method in brief: as §2
[11] = Cytotoxicity against human EKVX cells after 48 hrs by SRB assay; method in brief: as §2
[12] = Growth inhibition of human BT549 cells assessed as cell growth at 10^-4 M after 48 hrs by SRB assay; conditions: BT-549, 48 h, read-out: Activity; method in brief: as §1
MDA-MB-231 [13] = test: Growth inhibition of human MDA-MB-231 cells assessed as cell growth at 10^-4 M after 48 hrs by SRB assay; conditions: MDA-MB-231, 48 h, read-out: Activity
[14] = Growth inhibition of human RXF393 cells assessed as cell growth at 10^-4 M after 48 hrs by SRB assay; conditions: RXF 393, 48 h, read-out: Activity
ACHN = test: Growth inhibition of human ACHN cells assessed as cell growth at 10^-4 M after 48 hrs by SRB assay; conditions: read-out: Activity; method in brief: as §1
A498 = test: Growth inhibition of human A498 cells assessed as cell growth at 10^-4 M after 48 hrs by SRB assay; conditions: A498, 48 h, read-out: Activity; method in brief: as §1
[15] = read-out: LC50 (the source's name)
[16] = read-out: pLC50 (the source's name) (converted)

For Cc1ccc(-c2nc3ccc(Cl)cc3c(=O)n2/N=C/c2ccccc2)cc1, the growth at 100 µM (NCI-H322M [1]) was 42%, the growth at 100 µM (K562) was 59% and the growth at 0.01 µM (SW-620) was 96%. For the same compound, the growth at 0.01 µM (COLO 205) was 103%, the growth at 10 µM [2] was 36% and the growth at 10 µM (HCT-116) was 37%. It also gave a growth at 1 µM (MDA-MB-468) of 92%, a growth at 1 µM (PC-3) of 86% and a growth at 100 µM [3] of 48%. The growth at 0.1 µM [4] was 60%, the growth at 0.1 µM (CAKI-1) was 76% and the GI50 (MDA-MB-435; read-out: GI50) was over 100 µM. It also gave a CC50 (MDA-MB-435; [15]) of over 100 µM, a TGI (MDA-MB-435; read-out: TGI) of over 100 µM and a GI50 (MDA-MB-435; read-out: pGI50 (converted)) of over 100 µM. For the same compound, the CC50 (MDA-MB-435; [16]) was over 100 µM, the TGI (MDA-MB-435; read-out: pTGI) was over 100 µM and the growth at 0.01 µM (SNB-75) was 87%. It also gave a growth at 0.01 µM (SF-268 [5]) of 91%, a GI50 ([6]; read-out: GI50) of 3.66 µM and a CC50 [6, 15] of over 100 µM. For the same compound, the TGI ([6]; read-out: TGI) was over 100 µM, the GI50 ([6]; read-out: pGI50 (converted)) was 3.63 µM and the CC50 [6, 16] was over 100 µM. The TGI ([6]; read-out: pTGI) was over 100 µM, the growth at 0.1 µM (SK-OV-3) was 97% and the growth at 0.1 µM (Malme-3M) was 76%. For the same compound, the growth at 0.1 µM (SNB-19) was 93%, the growth at 0.1 µM (SF-268 [7]) was 88% and the growth at 0.1 µM (NCI-H322M [8]) was 76%. The growth at 0.1 µM [9] was 89%, the growth at 0.01 µM (MDA-MB-231 [10]) was 108% and the GI50 (HCC 2998; read-out: GI50) was over 100 µM. It also gave a CC50 (HCC 2998; [15]) of over 100 µM, a TGI (HCC 2998; read-out: TGI) of over 100 µM and a GI50 (HCC 2998; read-out: pGI50 (converted)) of over 100 µM. It also gave a CC50 (HCC 2998; [16]) of over 100 µM, a TGI (HCC 2998; read-out: pTGI) of over 100 µM and a GI50 ([11]; read-out: GI50) of 4.15 µM. It also gave a CC50 [11, 15] of over 100 µM, a TGI ([11]; read-out: TGI) of over 100 µM and a GI50 ([11]; read-out: pGI50 (converted)) of 4.17 µM. For the same compound, the CC50 [11, 16] was over 100 µM, the TGI ([11]; read-out: pTGI) was over 100 µM and the growth at 100 µM [12] was 72%. The growth at 100 µM (MDA-MB-231 [13]) was 16%, the growth at 100 µM [14] was 19% and the growth at 100 µM (ACHN) was 6%. The growth at 100 µM (A498) was 17%.

Source: ChEMBL document CHEMBL3259728, “Design, synthesis and biological evaluation of some novel substituted quinazolines as antitumor agents” (2014)
